Rows were chosen to be rich in hits. Some 2.6% of all compounds tested hit in one or more screens of this group.
procasp3 activ = procaspase-3 (human) activation; P42574; recombinant procaspase-3 D3A, Ac-DEVD-pNA absorbance 405 nm; activation, % at 8.5 µM; actives 0.11% (n = 330,000); AID 463141;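 active = activation above the mean of all tested compounds plus 3 SD, cut at about 21% in these data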;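 note: 0% = DMSO alone and 100% = DMSO wells spiked with extra 5 µM PC-3 D3A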
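Test system: Procaspase-3 D3A mutant, all three cleavage aspartates alanine | Dosing: Single dose, 8.5 µM nominal compound, 0.8% DMSO | Schedule: 1 h preincubation, 2 h reaction | Technique: 405 nm absorbance of p-nitroaniline, reads at 0 and 120 min | Repeats: One well per compound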
AHR act = human AHR activation | P35869 | AHR-responsive luciferase reporter cells, luminescence | activation, % at 5 µM | actives 2.5% (n = 320,000); in the data active = activation above about 47%;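 note: 0% = vehicle wells and 100% = reference agonist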
proCasp7 act = activates human procaspase-7, counter-screen for procaspase-3 activators | P55210 | recombinant procaspase-7, Ac-DEVD-pNA absorbance 405 nm; D23A/D198A/D206A triple mutant, cannot self-cleave; scale: DMSO 0, 5 µM enzyme 100 | activation, % at 8.5 µM | actives 0.093% (n = 330,000) | AID 463210;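 active = percent activation above the screen-wide mean plus 3 SD, cut at about 25% in these data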
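Assay system: Uncleavable procaspase-7 mutant enzyme; Input: 2 µM procaspase-7 mutant as dispensed; Also added: DEVD-pNA substrate; Medium: Zinc-free HEPES pH 7.4 with 300 mM NaCl, 0.01% Triton X-100; Timing: 1 h compound preincubation, 2 h substrate cleavage, 25 °C; Measured by: Epi-absorbance of released pNA at 405 nm, two timepoints.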
PolyA inh = inhibitors of polyadenylation in S. cerevisiae; S. cerevisiae SKY197-pL101 polyadenylation reporter, beta-gal luminescence; efflux-impaired pdr1/pdr3 knockout yeast; score 100 = 6 SD above DMSO; activity score, % at 12 µM; actives 0.02% (n = 300,000);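 active = lowest replicate activity score at least 50, where 100 means six control SD above control mean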;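 note: yeast exposed to compound for 9 h at 30 °C; higher score means more reporter readthrough which indicates perturbed polyadenylation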
The depositor's hits bear a star; nt = not tested or not shown.

SMILES	procasp3 activ	AHR act	proCasp7 act	PolyA inh
O=C(CSC(=O)c1ccccc1)Nc1ccccc1F	-13	-1	-26	nt
Cc1ccc(C(=O)/C=C/c2c[nH]c3ccccc23)cc1	-6	52*	-13	-15
Cc1ccc2nc(-c3ccc(NS(=O)(=O)c4c(C)n(C)c(=O)n(C)c4=O)cc3)sc2c1	-11	18	-20	-9
O=C1c2ccccc2NC(c2ccc(-c3ccccc3F)o2)N1O (stereo not given)	-8	54*	2	nt
CC1CCCN(C(=O)COC(=O)c2cc(-c3cccs3)nn2-c2ccccc2)C1 (stereo not given)	-2	3	3	-22
CCN(CC)CCNC(=O)c1cc2c(-c3cccc(OC)c3)nn(C)c2s1	7	48*	8	11
COc1ccc(C)cc1NC(=O)c1cc2ccccc2o1	-9	11	2	17
CCCCn1c2ccccc2c2nnc(SCC(=O)NC3=NN=C(c4ccccc4)CS3)nc21	-10	61*	-11	-8
CSc1ccc(CN(C)C(=O)C23CC4CC(CC(Cl)(C4)C2)C3)cc1	8	0	0	-3
N#C/C(=C(/O)c1cccs1)c1nc2ccccc2[nH]1	9	54*	4	-7
O=C(CSc1nc(=O)[nH]c2c1CCCC2)Nc1ccc(F)cc1F	1	-2	6	6
O=C(Nc1ccc2c(c1)OCO2)c1ccccn1	-6	22	0	nt
COc1ccc(/C=N\NC(=O)c2sccc2C)cc1Cn1nc(C)cc1C	3	57*	-2	-5
O=C(Nc1ccc(F)cc1)c1cccc2ccccc12	5	57*	14	-1
CCOC(=O)C(=Cc1c[nH]c2ccc(S(=O)(=O)N(C)C)cc12)C(=O)OCC	2	5	1	8
COCC(=O)N1CCC(Oc2ccc(C(=O)N(C)Cc3nccs3)cc2)CC1	2	0	-1	0
O=C(Nc1cccnc1)Nc1ccc(Cl)cc1Cl	3	48*	10	-2
CCC(=O)Nc1ccc(NC(=O)c2c(C)nc3ccccn23)cc1	14	2	1	8
CCOCC(=O)Nc1c(C(=O)OCC)oc2ccccc12	3	68*	6	-2
c1ccc2sc(-c3ccc4c(c3)OCO4)nc2c1	0	65*	7	nt
CC(=O)c1c(C)oc2c1cc(NS(=O)(=O)c1ccc(C(=O)O)cc1)c1ccccc12	-10	39	1	-14
Cc1ccc(NC(=O)c2oc3ccccc3c2NC(=O)c2ccc3c(c2)OCO3)cc1	1	7	2	6
O=C(C[n+]1ccccc1)N/N=C/c1c(F)cccc1Cl	-4	-1	2	9
O=C(Nc1ccc(O)c(-c2nc3ccccc3s2)c1)c1cccs1	8	74*	3	2
O=c1cc(-c2ccc(F)cc2F)[nH]c2ccccc12	5	2	-8	24
SMILES	procasp3 activ	AHR act	proCasp7 act	PolyA inh
Oc1[nH]c2ccc(Br)cc2c1N=NC(=S)Nc1ccc(F)cc1	-12	75*	-18	-9
O=C(CN(c1cccc(Cl)c1)S(=O)(=O)c1ccc(Cl)cc1)N1CCc2ccccc2C1	2	61*	1	-29
CC(=O)c1cccc(Nc2ncnc3ccc(Br)cc23)c1	3	74*	-10	24
COc1ccc(S(=O)(=O)N2CCOC23CCN(C(=O)c2ccccc2OC)CC3)cc1	1	-2	18	16
CC(=O)c1nc2ccccc2n1CCc1ccccc1	-3	55*	6	3
CC(Oc1ccccc1)C(=O)N=C1SC2CS(=O)(=O)CC2N1c1cccc(F)c1 (stereo not given)	5	-2	6	-10
COc1ccc(CNC(=O)c2coc(=O)c3ccccc23)cc1	-5	3	6	5
O=C(Cc1ccccc1)N/N=C/c1cc2c(cc1Cl)OCO2	-4	27	-4	14
COc1ccc(CN(C)C(=O)C(Cc2ccccc2)NC(=O)c2ccccc2)c(OC)c1 (stereo not given)	-2	3	0	0
CC(C)N(Cc1ccccc1)C(=O)COC(=O)c1c(F)cccc1F	8	-1	9	nt
Cc1cc(C)c2c(N)c(-c3nc4ccccc4[nH]3)sc2n1	0	55*	-3	10
Cc1ccc2nc(SCC(=O)N3CCN(C(=O)c4ccco4)CC3)[nH]c2c1	4	68*	14	0
CC(C)c1ccc2c(c1)C1Cc3ccccc3C1N2 (stereo not given)	2	51*	6	14
COc1ccccc1NCC(=O)N/N=C(\C)c1ccc(Br)s1	-5	37	7	-7
O=C(O)CN1C(=O)/C(=C/c2ccc(N3CCCCC3)o2)SC1=S	-14	-1	-15	106*
CNc1ncnc2c1ncn2[C@@H]1O[C@H](CO)[C@@H](O)[C@H]1O	-2	60*	-18	nt
COC(=O)Cn1cc(/C=N/NC(=O)COc2cccc3cccnc23)c2ccccc21	1	25	10	-22
Oc1[nH]c(N=C2N=c3ccccc3=N2)c2ccccc12	-11	58*	-1	-21
COc1ccc(NC(=O)c2nc[nH]c2C(=O)N[C@@H](C)c2ccccc2)cc1	-1	48*	4	8
O=C1NC(c2ccncc2)Nc2ccccc21 (stereo not given)	5	12	-3	7
Cc1ccccc1NC(=O)c1ccc2c(c1)C(=O)N(CC(C)C)C2=O	-3	1	1	2
COc1ccccc1-c1noc(-c2ccccc2C(=O)NCc2ccco2)n1	-7	50*	-1	1
O=C(CCCN1C(=O)C(c2ccccc2)Oc2cccnc21)Nc1cccc(F)c1 (stereo not given)	-1	-1	-1	12
Cc1c(/C=C2\NC(=O)NC2=O)c2ccccc2n1C	2	75*	2	-2
Cc1ccc(C)c(CSc2nc3[nH]ncc3c(=O)[nH]2)c1	12	48*	-1	7
SMILES	procasp3 activ	AHR act	proCasp7 act	PolyA inh
Cc1ccc(-c2nc(-c3ccccc3)no2)cc1	4	-10	0	-9
C[C@H](CO)N1C[C@H](C)[C@@H](CN(C)S(C)(=O)=O)Oc2ccc(N(C)C)cc2C1=O	-1	0	2	nt
Cc1cc(C2=CC(=O)C[C@H](c3ccc4c(c3)OCO4)C2)ccc1F	2	79*	12	nt
CC(C)OCc1c(C(=O)Nc2nccs2)oc2ccccc12	0	57*	5	-14
CC(=O)Nc1cccc(C(=O)N/N=C/c2cccnc2)c1	-14	12	-1	6
CCCn1cccc(C(=O)Nc2ccc(OC)cc2)c1=O	-7	75*	-8	-3
Cc1cc(C)n(-c2nc3ccccc3c(=O)n2OCc2ccc(F)cc2)n1	1	54*	3	-11
N#Cc1c(-c2ccc(F)cc2)cc(-c2cccnc2)nc1N	5	55*	2	-4
O=c1oc(Nc2cccc(F)c2)nc2ccccc12	5	3	-2	1
O=c1[nH]c(SCc2nc3ccccc3c(=O)n2-c2ccccc2)nc2ccccc12	-4	55*	6	-14
